# Laboratory results taken from PubChem BioAssay AID720543 (The Scripps Research Institute Molecular Screening Center, 2013).
# Screen size: about 370,000 compounds; about 2,000 (0.54%) were called active.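 Rule for the calls: active = inhibition exceeding the mean over every tested compound plus 3 SD (cut at about 30% in these data); inactive = the rest.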 This excerpt belongs to a sample that is enriched for actives.
# Target: (Lyso)-N-acylphosphatidylethanolamine lipase (Mus musculus) (UniProt Q8VD66)
# Sequence (Q8VD66 whole entry, looked up): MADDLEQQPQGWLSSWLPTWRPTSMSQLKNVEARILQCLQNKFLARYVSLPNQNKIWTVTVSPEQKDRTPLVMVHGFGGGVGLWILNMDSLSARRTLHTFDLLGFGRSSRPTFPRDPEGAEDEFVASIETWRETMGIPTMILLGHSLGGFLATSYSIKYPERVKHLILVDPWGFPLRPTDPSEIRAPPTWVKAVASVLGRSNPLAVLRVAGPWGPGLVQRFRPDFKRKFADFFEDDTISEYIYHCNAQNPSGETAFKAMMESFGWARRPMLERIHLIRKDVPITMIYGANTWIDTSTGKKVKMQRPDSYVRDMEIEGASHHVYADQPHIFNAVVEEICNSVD
# Experiment: mouse ABHD4 hydrolase activity blockers – biochemical, fluorescence polarization, primary screen (AID 720543);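 note: 0% = plate median of compound wells and 100% = S159A mutant with DMSO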
# Conditions: purified mABHD4, FP-Rh probe fluorescence polarization; at 8.92 µM; hits give high values
# Procedure, shortened: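 Doses – 8.92 µM, single dose · Material – wild-type mouse ABHD4 protein · Replication – single well per compound (singlicate) · Measure – percent inhibition of probe binding, normalized to plate controls · Schedule – 45 min compound pre-incubation plus 60 min probe step, 25 °C · Detection – fluorescence polarization with parallel and perpendicular emission, 525/598 nm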
row,Structure (SMILES),inhibition
1,C[C@@H]1CN([C@@H](C)CO)C(=O)c2cccc(NC(=O)Nc3cccc4ccccc34)c2O[C@H]1CN(C)S(=O)(=O)c1ccccc1F,-0.79% (inactive)
2,O=C(NNC(=S)Nc1ccccc1)c1cccc(S(=O)(=O)N2CCOCC2)c1,1.73% (inactive)
3,O=C(NNc1c2ccccc2nc2ccccc12)c1cc2ccccc2cc1O,31.3% (active)
4,Cc1ccc(C)c(NC(=O)NNC(=O)c2ccc3ccccc3c2O)c1,8.45% (inactive)
5,COC(=O)C1CN(CC(C)C)CCS(=O)(=O)N1Cc1ccc(C)cc1 (configuration not stated),2.37% (inactive)
6,CCC(=O)c1c(CC)c2n3c1=CC[C@H]3CC(Br)C=2 (some centres not stated),3.54% (inactive)
7,CN1c2ccc(C=O)c3c(C=O)ccc(c23)N(C)C1(C)C,64.5% (active)
8,O=C(Nc1ccc(Br)cc1)OCCN1C(=O)CCC12CCC(c1ccccc1)CC2 (configuration not stated),0.58% (inactive)
9,Cc1sc2nc(SCC(=O)c3ccc(O)c(O)c3)n(Cc3ccco3)c(=O)c2c1C,4.55% (inactive)
10,COc1cc(/C=C2/C(=O)NN(c3cccc(Cl)c3)C2=O)cc(Br)c1O,38.5% (active)
11,CN(C(=O)CCn1c(=S)oc2ccccc21)C1CCCCC1,0.63% (inactive)
12,O=C(COc1ccc(-c2ccccc2)cc1)NN=C1CCCC1,0.58% (inactive)
13,COc1ccccc1-c1sc2ccccc2c1-c1ccc(Br)nc1,-9.92% (inactive)
14,c1ccc2sc(NN=C3CCCC3)nc2c1,37.2% (active)
15,CC(C)COC(=O)n1c(=O)oc2ccc(S(=O)(=O)N3CCCCC3)cc21,42.3% (active)
16,COc1ccccc1NC(=O)CCC(=O)OC(C)C(=O)c1ccccc1 (configuration not stated),4.06% (inactive)
17,CCOC(=O)C1CCN(C(=O)C(C)(C)NC(=O)Nc2ccc(F)c(F)c2)CC1,-6.47% (inactive)
18,CCOCCCNC(=O)C(NC(=O)c1ccccc1O)c1ccccc1 (configuration not stated),-0.7% (inactive)
19,O=C1CC[C@@]23CCCN2C(=O)CCC[C@H]3[C@H]1Cc1ccccc1,-0.8% (inactive)
20,COc1ccc([C@H]2OC(=O)C[C@H]2C(=O)N2CCN(c3ccccc3F)CC2)cc1OC,0.9% (inactive)
21,CCc1c(C)nc2c(OC)cccc2c1Cl,0.48% (inactive)
22,Cc1ccc(Nc2ccccc2N)cc1,28.9% (inactive)

row,Structure (SMILES),inhibition
1,Cc1cc(C)n2ncc(C(=O)Nc3ccc4c(c3)OCCO4)c2n1,1.04% (inactive)
2,CC1CN(/C=C/C(=O)C(F)(F)F)CC(C)O1 (configuration not stated),-3.37% (inactive)
3,O=C(COC(=O)c1ccc(O)cc1O)c1ccc2c(c1)OCCO2,36.5% (active)
4,COc1ccc2c(C(C)c3ccc(N)cc3)cn(C)c2c1 (configuration not stated),-3.15% (inactive)
5,CCN(CC)CCCC(C)n1c2nc(=O)[nH]c(=O)c-2nc2cc(Cl)ccc21 (configuration not stated),29.5% (active)
6,O=C1NC(Nc2nc3ccccc3s2)(C(F)(F)F)C(=O)N1C1CCCCC1 (configuration not stated),-23% (inactive)
7,COc1cccc(CSc2nnc(-c3cccnc3)n2Cc2ccccc2)c1,0.82% (inactive)
8,CN(C)CCCN(Cc1cc2cc3c(cc2[nH]c1=O)OCCO3)C(=O)NC1CCCCC1,1.3% (inactive)
9,Oc1ccc2ccccc2c1N=Nc1nccs1,61.8% (active)
10,COc1ccc(-c2noc(C(C)NS(=O)(=O)c3ccc(NC(C)=O)cc3)n2)cc1 (configuration not stated),0.4% (inactive)
11,CC1=C(C/C=C(\C)CCCC(C)CCCC(C)CCCC(C)C)C(=O)c2ccccc2C1=O (configuration not stated),-0.54% (inactive)
12,O=[N+]([O-])c1cc(Br)c(O)c(/C=N/Nc2nc3ccccc3s2)c1,38.8% (active)
13,Cc1ccccc1NC(=O)CSc1ccc2nnc(-c3ccccn3)n2n1,5.22% (inactive)
14,Cc1nc2ccc(C(=O)N3CCN(C(=O)C(C)(C)C)CC3)cc2n1C1CCCC1,-2.14% (inactive)
15,Brc1ccccc1C1Nc2cccc3cccc(c23)N1,45.1% (active)
16,CCOC(=O)[C@]12CCCC3=C1N(CCC3)C(=O)[C@@H](CC(=O)NCc1cccs1)C2,-5.06% (inactive)
17,CC(C)c1ccc(NC(=S)NNc2ccc(Cl)c(C(=O)O)c2)cc1,37.3% (active)
18,Cc1nccc(-c2ccc(-n3c(C)ccc3C)cc2)n1,-7.18% (inactive)
19,COC(CNC(=O)[C@H](Cc1ccccc1)NC1(C(=O)NC2CCCCC2)CCCCC1)OC,3.57% (inactive)
20,CC(Oc1ccc(Cl)cc1)c1ccnn1S(C)(=O)=O (configuration not stated),1.1% (inactive)
21,CCCCCCSc1ccc(-c2nc3ccc(Cl)cn3c2NCc2ccccc2)cc1,30.7% (active)
22,OCCNCCOc1ccc(Cl)c(Cl)c1,3.5% (inactive)

row,Structure (SMILES),inhibition
1,COCc1cc(N2CCN(C(=O)OC(C)(C)C)C[C@@H]2C)ccc1N1CCN(Cc2ccccc2)[C@H](C)C1,-12.1% (inactive)
2,O=C(O)c1ccc2c(c1)C(=O)N(c1ccc(/C=C/C(=O)c3ccccc3)cc1)C2=O,39.1% (active)
3,O=C(N/N=C/c1ccc(O)c(O)c1)C1c2ccccc2Oc2ccccc21,26.1% (inactive)
4,CCCCCCN1CCS(=O)(=O)N(Cc2ccc(C(F)(F)F)cc2)C(C(=O)OC)C1 (configuration not stated),-4.07% (inactive)
5,CCOC(=O)CSc1nnc(CNC(=O)c2ccco2)n1-c1ccc(F)cc1,0.65% (inactive)
6,CCOC(=O)[C@]12CCCC=C1N(Cc1ccc(OC)cc1)C(=O)[C@@H]2CC(=O)N1CCOCC1,5.88% (inactive)
7,CCCOc1cccc(C(=O)Nc2nnn(CCC)n2)c1,7.16% (inactive)
8,Cc1ccc(S(=O)(=O)/N=C2\C=C(NS(=O)(=O)c3ccc(C)cc3)C(=O)c3ccccc32)cc1,40.1% (active)
9,COc1ccccc1C1=Nc2cccc3cccc(c23)N1,56.6% (active)
10,COc1ccc(/C=C/c2nnc(NC(=O)C(C)C)s2)cc1,-1.43% (inactive)
11,O=C(CSc1nc2c(c(=O)[nH]1)CCCC2)N1CCCCC1,0.85% (inactive)
12,Cc1ccc(Cn2cc(CN3[C@@H](CC(C)C)COc4ccc(Cl)cc4S3(=O)=O)nn2)cc1,4.37% (inactive)
13,O=C(c1cccc(C(F)(F)F)c1)N1CC[C@H]2[C@H](CCCN2Cc2cc(F)cc(F)c2)C1,-3.78% (inactive)
14,COc1cc(/C=C/C(=O)n2cnc3ccccc32)cc(OC)c1OC,-5.44% (inactive)
15,COCCCn1c(SCC(=O)Nc2oc(C)c3c(C)n[nH]c(=O)c23)nc2sc3c(c2c1=O)CCC3,-0.16% (inactive)
16,O=S1(=O)c2ccc(Br)cc2-n2nncc2CN1Cc1cccc(Cl)c1,-5.52% (inactive)
17,CC(C)(C)c1ccc(S(=O)(=O)NC(=O)C2(C)CCN2C(=O)CC2CC2)cc1 (configuration not stated),-2.61% (inactive)
18,COC(=O)c1[nH]c2ccc(Br)cc2c1NC(=O)Oc1ccccc1,-1.15% (inactive)
19,C[C@H](C(=O)N(C)c1ccccc1)[C@@H](O)c1ccc(Cl)cc1,0.42% (inactive)
20,Cc1nc2sccn2c(=O)c1S(=O)(=O)NCCc1ccccc1,0.82% (inactive)
21,Nc1ncnc2c1ncn2[C@@H]1O[C@H](CNS(=O)(=O)c2ccc(-c3ccno3)s2)[C@@H](O)[C@H]1O,-3.46% (inactive)
22,O=C1[C@@H](c2ccccc2)[C@@H](c2ccccc2)N1c1ccccc1,-3.86% (inactive)

row,Structure (SMILES),inhibition
1,Cc1cc(=O)[nH]c(SCC(=O)Nc2ccc(F)cc2F)n1,2.2% (inactive)
2,CC(=O)Nc1ccc(NC(=O)c2ccc3c(c2)C(=O)N(c2ccccc2C)C3=O)cc1,-1.82% (inactive)
3,COc1ccc(C(C#N)Nc2ccc(C)cc2)cc1 (configuration not stated),0.68% (inactive)
4,COC(=O)c1cc2c(c3c4cc(F)ccc4n(S(=O)(=O)c4ccccc4)c13)C(=O)N(Cc1ccccc1OC)C2,-11.3% (inactive)
5,CCC1(CC)NC(=O)N(CC(=O)OCC(=O)Nc2ccc(C(F)(F)F)cc2)C1=O,-3.48% (inactive)
6,O=C(NCc1ccccc1)[C@@H]1CCCN1C(=O)[C@@H](NS(=O)(=O)c1ccc(F)cc1F)C1CCCCC1,-7.63% (inactive)
7,CC(=O)Nc1ccc(NC(=O)CSC2=NS(=O)(=O)c3ccccc3N2)cc1,0.67% (inactive)
8,COc1ccc(Br)cc1CN(C)CC(=O)Nc1cc(Cl)cc(Cl)c1,6.47% (inactive)
9,Cc1cc(C)c(S(=O)(=O)NN=C2c3ccccc3[C@H]3Cc4csc[n+]4[C@@H]23)c(C)c1,33.3% (active)
10,C[C@@H](NC(=O)OC(C)(C)C)c1nnc(S(=O)(=O)Cc2ccccc2)o1,11.2% (inactive)
11,CCOc1ccc(Oc2c(Cl)cnn(-c3ccc(C)cc3)c2=O)cc1,5.6% (inactive)
12,CCOc1ccccc1C(=O)N1CCC[C@@H]1C(=O)N1CCC[C@H]1C(=O)NCc1ccccc1,1.14% (inactive)
13,O=C(C1CCN(S(=O)(=O)c2ccc(Br)s2)CC1)N1CCN(c2ccccc2)CC1,1.42% (inactive)
14,CC(NC(=O)CCCC1CCCCC1)c1ccc(S(N)(=O)=O)cc1 (configuration not stated),-16% (inactive)
15,CN1C(=O)c2cc(NS(C)(=O)=O)ccc2OC[C@@H]2O[C@@H](CC(=O)NCc3ccc(-c4ccccc4)cc3)CC[C@H]21,3.8% (inactive)
16,CCn1c(=O)n2n(c1=O)[C@@]1(C=C3CCCC[C@H]32)N=C(NC(=O)c2ccccc2)N(Cc2ccccc2)[C@H]1Cc1ccccc1,5.91% (inactive)
17,Cc1nn(C)cc1N1C(=O)c2cccc3c(N)ccc(c23)C1=O,35.3% (active)
18,O=S(=O)([N-]c1nc2ccccc2nc1-[n+]1ccc(Cc2ccccc2)cc1)c1ccc(Br)s1,7.29% (inactive)
19,CCCc1ccc(C(O)c2ncc(-c3cccc(OC)c3)[nH]2)cc1 (configuration not stated),-9.64% (inactive)
20,COCCCN(C(=O)CSCc1ccc(C)cc1)c1c(N)n(Cc2ccccc2)c(=O)[nH]c1=O,2.08% (inactive)
21,CN(C)[C@@H]1C(=O)C(C(N)=O)=C(O)[C@@]2(O)C(=O)C3=C(O)c4c(O)ccc(Cl)c4[C@@H](O)[C@H]3C[C@@H]12,55.1% (active)
